These results are taken from PubChem BioAssay AID624324 (Broad Institute, 2012).

Activity calls are given as the source filed them.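 Rule for the calls: active = fitted AC50 at or under twice the sample's top valid tested dose, with viability loss; inconclusive = flat curve with 30 to 70% viability loss, or poor fit; inactive = the rest, including shifts toward viability gain.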

In this assay the test system is A375 melanoma viability, CellTiter-Glo ATP luminescence, 24 h. Put plainly: cytotoxicity in MITF-independent A375 cells – cell-based, CellTiter-Glo luminescence, dry powder, set 3, counter-screen for MITF inhibitor project, dose response (AID 624324). The method, boiled down: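 Assay system: A375 melanoma cells, MITF-independent; input: 3000 cells per well; buffer or medium: phenol red-free DMEM supplemented with 10% FBS; technique: CellTiter-Glo luminescence measuring cellular ATP; compound dosing: multi-dose compound series, pinned; schedule: 24 h exposure at 37 °C, 5 min detection at RT; read-out basis: viability from ATP content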
As for `COc1ccc(C(=O)NC2=C(c3ccc(OC(F)(F)F)cc3)C(=O)c3ccccc3C2=O)cc1`, the AC50 is 32.2 µM.
For `O=C1C(Nc2ccccc2)=C(N2CCOCC2)C(=O)c2ccccc21` the value was > 70 µM (inactive); for `O=C(NC1=C(c2ccccc2)C(=O)c2ccccc2C1=O)c1ccccc1`, 27.9 µM.
On to `CCN(CC)CCCCNC1=C(Nc2ccccc2)C(=O)c2ccccc2C1=O`, for which the AC50 was > 70 µM (inactive).
As to `COc1ccc(C2=C(NC(=O)c3cccc(Cl)c3)C(=O)c3ccccc3C2=O)cc1`, the AC50 is 16.8 µM.
The figure for `C=CCNC1=C(N2CCCCC2)C(=O)c2ccccc2C1=O` is 19.6 µM; for `CCN1CCN(C2=C(N(C)C(C)=O)C(=O)c3ccccc3C2=O)CC1` it is 15.2 µM; for `CCN1CCN(C2=C(NS(=O)(=O)c3cccs3)C(=O)c3ccccc3C2=O)CC1` it is > 70 µM (inactive).
For `O=C1C(NS(=O)(=O)c2ccc(Br)cc2)=C(c2ccc(OC(F)(F)F)cc2)C(=O)c2ccccc21` the value was > 70 µM (inactive); for `CN1CCN(C2=C(NC(=O)c3ccc(Br)cc3)C(=O)c3ccccc3C2=O)CC1`, 15.2 µM; for `C=CCNC1=C(N(C)C(C)=O)C(=O)c2ccccc2C1=O`, 9.29 µM.
For `C=CCNC1=C(Cl)C(=O)c2ccccc2C1=O` the value was > 70 µM (inactive); for `C=CCNC1=C(NCCCN(CC)CC)C(=O)c2ccccc2C1=O`, 22 µM; for `C=CCNC1=C(Nc2ccccc2)C(=O)c2ccccc2C1=O`, > 70 µM (inactive).
In the case of `O=C1C(Nc2ccccc2)=C(N2CCN(c3ccccc3)CC2)C(=O)c2ccccc21`, the AC50 was > 70 µM (inactive).
For the compound `C=CCNC1=C(NS(=O)(=O)c2ccc(Br)cc2)C(=O)c2ccccc2C1=O`, the AC50 was > 70 µM (inactive).
The figure for `CCN1CCN(C2=C(NS(=O)(=O)c3ccc(Br)s3)C(=O)c3ccccc3C2=O)CC1` is > 70 µM (inactive); for `C[C@@H](NC1=C(Nc2ccccc2)C(=O)c2ccccc2C1=O)c1ccccc1` it is > 70 µM (inactive).
The figure for `O=C(CNc1cccc2ccccc12)N/N=C/c1ccc([N+](=O)[O-])o1` is > 70 µM (inactive); for `COc1ccc(C2=C(NC(C)=O)C(=O)c3ccccc3C2=O)cc1` it is 13.3 µM; for `O=C1C(Nc2ccccc2)=C(NS(=O)(=O)c2ccccc2[N+](=O)[O-])C(=O)c2ccccc21` it is > 70 µM (inactive).
`COc1ccc(C2=C(NC(=O)c3ccccc3Cl)C(=O)c3ccccc3C2=O)cc1`: the AC50 was 12.2 µM.
As for `COc1ccc(C2=C(NC(=O)c3ccc(Cl)cc3)C(=O)c3ccccc3C2=O)cc1`, the AC50 is 27.7 µM.
`O=C(NC1=C(N2CCSCC2)C(=O)c2ccccc2C1=O)c1ccc(Br)cc1`: the AC50 is > 70 µM (inactive).
In the case of `COc1ccc(C(=O)NC2=C(c3ccccc3)C(=O)c3ccccc3C2=O)cc1`, the AC50 was 24.8 µM.
Consider `CCN1CCN(C2=C(NS(=O)(=O)c3ccc(Br)cc3)C(=O)c3ccccc3C2=O)CC1`, for which the AC50 was > 70 µM (inactive).
Regarding `O=C1C(NS(=O)(=O)c2ccc(Br)s2)=C(N2CCSCC2)C(=O)c2ccccc21`, the AC50 was > 70 µM (inactive).
For `C=CCNC1=C(N2CCSCC2)C(=O)c2ccccc2C1=O` the value was 11.3 µM; for `O=C1C(NS(=O)(=O)c2ccc(Br)s2)=C(N2CCCCC2)C(=O)c2ccccc21`, > 70 µM (inactive).
For `CC(=O)NC1=C(c2ccc(Cl)cc2)C(=O)c2ccccc2C1=O` the value was 10.4 µM; for `COc1ccc(C(=O)NC2=C(c3ccc(OC)cc3)C(=O)c3ccccc3C2=O)cc1`, 14.9 µM; for `CC(=O)N(C)C1=C(N2CCN(C)CC2)C(=O)c2ccccc2C1=O`, 15.6 µM.
Consider `COc1ccc(C2=C(N)C(=O)c3ccccc3C2=O)cc1`, for which the AC50 is > 70 µM (inactive).
As for `CCN(CC)CCNC1=C(Nc2ccccc2)C(=O)c2ccccc2C1=O`, the AC50 is > 70 µM (inactive).
In the case of `CC(=O)N(C)C1=C(N2CCOCC2)C(=O)c2ccccc2C1=O`, the concentration at half-maximal activity (AC50) is 32.9 µM.
